Values belong to the compound of their own block, whether it stands above or below them.
Key:
[1] = tested on: Cricetinae gen. sp.; test: Dose for reversal of keratinization in epithelium of 50% of retinoid-deficient hamster tracheas in organ culture; format: functional, Cricetulus griseus; conditions: Trachea, read-out: ED50 (the source's name)
How it was run: (§1)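 Tracheas taken from vitamin A-deficient hamsters were kept in organ culture and scored for reversal of squamous keratinization of the epithelium. All-trans-retinoic acid was run at the same time as a reference in each separate experiment. ED50 is the molar dose that reverses keratinization in 50% of the retinoid-deficient tracheas.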

[2] = tested on: Cricetinae gen. sp.; test: Percent activity in the Hamster tracheal organ culture assay at concentration 10e-8(M); format: functional, Cricetulus griseus, Trachea; how it was run: as §1
[3] = tested on: Cricetinae gen. sp.; test: Percent activity in the Hamster tracheal organ culture assay at concentration 10e-10 (M); format: functional, Cricetulus griseus, Trachea; how it was run: as §1
[4] = tested on: Cricetinae gen. sp.; test: Percent activity in the Hamster tracheal organ culture assay at concentration 10e-9 (M); format: functional, Cricetulus griseus, Trachea; how it was run: as §1
[5] = tested on: Cricetinae gen. sp.; test: Percent activity in the Hamster tracheal organ culture assay at concentration 10e-12 (M); format: functional, Cricetulus griseus, Trachea; how it was run: as §1
[6] = tested on: Cricetinae gen. sp.; test: Percent activity in the Hamster tracheal organ culture assay at concentration 10e-11 (M); format: functional, Cricetulus griseus, Trachea; how it was run: as §1
[7] = tested on: Cricetinae gen. sp.; test: The dose for reversal of keratinization in epithelium of 50% of retinoid-deficient hamster tracheas in organ culture; format: functional, Cricetulus griseus; conditions: Trachea, read-out: ED50 (the source's name); how it was run: as §1
[8] = tested on: Cricetinae gen. sp.; test: Percent activity in the Hamster tracheal organ culture assay at concentration 10e-12 (M) in experiment D; format: functional, Cricetulus griseus, Trachea; how it was run: as §1
[9] = tested on: Cricetinae gen. sp.; test: Dose for reversal of keratinization in epithelium of 50% of retinoid-deficient hamster tracheas in organ culture in experiment B; format: functional, Cricetulus griseus; conditions: Trachea, read-out: ED50 (the source's name); how it was run: as §1
[10] = tested on: Cricetinae gen. sp.; test: Percent activity in the Hamster tracheal organ culture assay at concentration 10e-11 (M) in experiment A; format: functional, Cricetulus griseus, Trachea; how it was run: as §1
[11] = tested on: Cricetinae gen. sp.; test: Percent activity in the Hamster tracheal organ culture assay at concentration 10e-10 (M)
[12] = tested on: Cricetinae gen. sp.; test: Dose for reversal of keratinization in epithelium of 50% of retinoid-deficient hamster tracheas in organ culture in experiment D; format: functional, Cricetulus griseus; conditions: Trachea, read-out: ED50 (the source's name); how it was run: as §1
[13] = tested on: Cricetinae gen. sp.; test: Percent activity in the Hamster tracheal organ culture assay at concentration 10e-10 (M) in experiment D; format: functional, Cricetulus griseus, Trachea; how it was run: as §1
[14] = tested on: Cricetinae gen. sp.; test: Percent activity in the Hamster tracheal organ culture assay at concentration 10e-12 (M) in experiment B; format: functional, Cricetulus griseus, Trachea; how it was run: as §1
[15] = tested on: Cricetinae gen. sp.; test: Percent activity in the Hamster tracheal organ culture assay at concentration 10e-12 (M) in experiment C; format: functional, Cricetulus griseus, Trachea; how it was run: as §1
[16] = tested on: Cricetinae gen. sp.; test: Dose for reversal of keratinization in epithelium of 50% of retinoid-deficient hamster tracheas in organ culture in experiment A; format: functional, Cricetulus griseus; conditions: Trachea, read-out: ED50 (the source's name); how it was run: as §1
[17] = tested on: Cricetinae gen. sp.; test: Percent activity in the Hamster tracheal organ culture assay at concentration 10e-10 (M) in experiment C; format: functional, Cricetulus griseus, Trachea; how it was run: as §1
[18] = tested on: Cricetinae gen. sp.; test: Percent activity in the Hamster tracheal organ culture assay at concentration 10e-11 (M) in experiment B; format: functional, Cricetulus griseus, Trachea; how it was run: as §1
[19] = tested on: Cricetinae gen. sp.; test: Percent activity in the Hamster tracheal organ culture assay at concentration 10e-11 (M) in experiment C; format: functional, Cricetulus griseus, Trachea; how it was run: as §1
[20] = tested on: Cricetinae gen. sp.; test: Percent activity in the Hamster tracheal organ culture assay at concentration 10e-11 (M) in experiment D; format: functional, Cricetulus griseus, Trachea; how it was run: as §1
[21] = tested on: Cricetinae gen. sp.; test: Percent activity in the Hamster tracheal organ culture assay at concentration 10e-10 (M) in experiment B; format: functional, Cricetulus griseus, Trachea; how it was run: as §1
[22] = tested on: Cricetinae gen. sp.; test: Percent activity in the Hamster tracheal organ culture assay at concentration 10e-12 (M) in experiment A; format: functional, Cricetulus griseus, Trachea; how it was run: as §1
[23] = tested on: Cricetinae gen. sp.; test: Dose for reversal of keratinization in epithelium of 50% of retinoid-deficient hamster tracheas in organ culture in experiment C; format: functional, Cricetulus griseus; conditions: Trachea, read-out: ED50 (the source's name); how it was run: as §1

EC50 [1]: 0.6 nM
Structure (SMILES): C/C(=C\c1ccc(C(=O)O)cc1)c1ccc2c(c1)C(C)(C)CCO2
Activity [2]: 71.4%
Activity [3]: 18.6%
Activity [4]: 71.4%

EC50 [1]: 0.06 nM
Structure (SMILES): CCOC(=O)c1ccc(/C=C(\C)c2ccc3c(c2)C(C)(C)CCS3)cc1
Activity [5]: 33.7%
Activity [3]: 53.8%
Activity [6]: 28.6%
Activity [4]: 100%

EC50 [1]: 0.1 nM
Structure (SMILES): CCOC(=O)c1ccc(/C=C(\C)c2ccc3c(c2)C(C)(C)CCO3)cc1
Activity [3]: 50%
Activity [6]: 28.2%
Activity [4]: 100%

EC50 [7]: 0.1 nM
Structure (SMILES): CCOC(=O)c1ccc(/C=C(\C)c2ccc3c(c2)C(C)(C)CC[S+]3[O-])cc1 (centres undefined)
Activity [2]: 100%
Activity [3]: 57.1%
Activity [6]: 11.1%
Activity [4]: 100%

EC50 [9]: 0.009 nM
EC50 [12]: 0.01 nM
EC50 [16]: 0.02 nM
EC50 [23]: 0.1 nM
Structure (SMILES): CC1=C(/C=C/C(C)=C/C=C/C(C)=C/C(=O)O)C(C)(C)CCC1 [TRETINOIN]
Activity [8]: 33.3%
Activity [10]: 41.7%
Activity [11]: 76.9%
Activity [13]: 83.7%
Activity [14]: 23.1%
Activity [15]: 16.7%
Activity [17]: 83.3%
Activity [18]: 53.8%
Activity [19]: 50%
Activity [20]: 50%
Activity [21]: 100%
Activity [22]: 23.1%
